# Experimental data: PMC3415686 (Bioorganic & medicinal chemistry letters, 2012)
# Columns and labels:
# wt Bcr-Abl-Ba/F3 = wt Bcr-Abl-Ba/F3 (Homo sapiens, UniProt P00519+P11274); assay: Cellular antiproliferative activity on wt Bcr-Abl-Ba/F3; type: cell-based, murine; settings: for antiproliferative activity against wild-type Bcr-Abl (in words): Ba/F3 cells transformed with Bcr-Abl
# Summary of the method: (§1)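 Murine pre-B Ba/F3 cells transformed with the Bcr-Abl oncogene were used for cellular Bcr-Abl inhibition. Transformed cells grow without interleukin-3 (IL-3). Untransformed parental Ba/F3 cells proliferate only when IL-3 is present.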
# Bcr-Abl-T315I-Ba/F3 = Bcr-Abl-T315I-Ba/F3 (Homo sapiens, UniProt P00519+P11274, T315I); assay: Cellular antiproliferative activity on mutant Bcr-Abl-T315I-Ba/F3; type: cell-based, murine
# Summary of the method: as §1
# [1] = Pharmacokinetics following oral and intravenous delivery; type: in vivo, rats; settings: rat
# Summary of the method: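 Rats were dosed with the test compound orally and intravenously; the oral dose was 2 mg/kg. Serum drug levels were followed to derive oral bioavailability (%F), half-life, Cmax and clearance.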
# panel of 353 kinases = assay: KINOMEscan kinase selectivity profiling; type: binding; settings: 10 μM
# Summary of the method: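 KINOMEscan competition binding screen with the test compound at 10 μM against 353 kinases. Hits were kinases with an Ambit score below 10% of the DMSO control. S(10) is the number of kinases scoring below ten divided by the total number of kinases tested at that concentration.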
# wt-Ba/F3 = assay: Cytotoxicity on wt; type: cell-based, murine
# Summary of the method: as §1
smiles,measurement,setting,value
Nc1nc2ccc(-c3cccc(C(=O)Nc4cccc(C(F)(F)F)c4)c3)nc2s1 [Compound 9a],antiproliferative activity against wild-type Bcr-Abl (in words),wt Bcr-Abl-Ba/F3,did not display antiproliferative activity
same,antiproliferative activity against T315I-Bcr-Abl (in words),Bcr-Abl-T315I-Ba/F3; Ba/F3 cells transformed with T315I-Bcr-Abl,did not display antiproliferative activity
CCN1CCN(Cc2ccc(NC(=O)c3cccc(-c4ccc5nc(NC(=O)C6CC6)sc5n4)c3)cc2C(F)(F)F)CC1 [Compound 22],EC50,"wt Bcr-Abl-Ba/F3; read-out: Cellular antiproliferative activity (EC50, μM) Bcr-Abl (wt), wt Bcr-Abl-Ba/F3",0.098 µM
same,AUC (%extrapolated),[1]; IV 1 mg/kg,35.3%
same,AUC (%extrapolated),[1]; PO 2 mg/kg,35%
same,Tmax,"[1]; serum, iv, 1 mg/kg",4.8 min
same,clearance,"[1]; serum, iv, 1 mg/kg",13 mL/min/kg
same,Tmax,"[1]; serum, po, 2 mg/kg",162 min
same,improvement in cellular antiproliferative activity relative to 11 against T315I-Bcr-Abl,Bcr-Abl-T315I-Ba/F3; relative to 11,~6 fold
same,S(10) score (kinases inhibited below a score of ten / total kinases tested),panel of 353 kinases,0.10
same,decrease in cytotoxicity against parental Ba/F3 cells relative to 11,wt-Ba/F3; relative to 11,3 fold
O=C(Nc1ccc(N2CCNCC2)c(C(F)(F)F)c1)c1cccc(-c2ccc3nc(NC(=O)C4CC4)sc3n2)c1 [Compound 24],loss of cellular activity relative to 22,"wt Bcr-Abl-Ba/F3; relative to 22, cell line not given",approximately 10 fold
Cc1cn(-c2cc(NC(=O)c3cccc(-c4ccc5nc(NC(=O)C6CC6)sc5n4)c3)cc(C(F)(F)F)c2)cn1 [Compound 26],AUC (%extrapolated),[1]; IV 1 mg/kg,8.7%
same,AUC (%extrapolated),[1]; PO 2 mg/kg,21%
same,Tmax,"[1]; serum, iv, 1 mg/kg",8.4 min
same,Tmax,"[1]; serum, po, 2 mg/kg",66 min
same,S(10) score (kinases inhibited below a score of ten / total kinases tested),panel of 353 kinases,0.36
CCN1CCN(Cc2ccc(NC(=O)c3ccc(C)c(-c4ccc5nc(NC(=O)C6CC6)sc5n4)c3)cc2C(F)(F)F)CC1 [Compound 27],antiproliferative activity against wild-type Bcr-Abl (in words),wt Bcr-Abl-Ba/F3,exceptionally potent
CCN1CCN(Cc2ccc(NC(=O)Nc3cccc(-c4ccc5nc(NC(=O)C6CC6)sc5n4)c3)cc2C(F)(F)F)CC1 [Compound 32],improved activity on wild-type Bcr-Abl (urea linkage),wt Bcr-Abl-Ba/F3; urea linkage in place of amide,5–10 fold
same,improved activity on T315I Bcr-Abl (urea linkage),Bcr-Abl-T315I-Ba/F3; urea linkage in place of amide,5–10 fold
same,increased cytotoxicity towards parental Ba/F3 cells (urea linkage),wt-Ba/F3; urea linkage in place of amide,approximately 5 fold
Cc1cn(-c2cc(NC(=O)Nc3cccc(-c4ccc5nc(NC(=O)C6CC6)sc5n4)c3)cc(C(F)(F)F)c2)cn1 [Compound 33],reduction in cellular activity against T315I-Bcr-Abl compared to 22,Bcr-Abl-T315I-Ba/F3; compared to 22,~4 fold
